# Measurements reported in ChEMBL document CHEMBL1146530, “Antihyperglycemic effect of puerarin in streptozotocin-induced diabetic rats” (2003).
# Active and inactive are the calls of the source. No cut-off for these calls is given here.
# Experiments:
# Rattus norvegicus [1] = species on record: Rattus norvegicus; assay: Antihyperglycemic activity against STZ- induced diabetic Wistar rat soleus muscle assessed as 2-[1-14C]-deoxy-D-glucose uptake after 30 mins; format: functional, tissue-based
# Summary of the method: (§1)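 Soleus muscle strips ([…]) from rats made diabetic with STZ (60 mg/kg iv), used 2 weeks later. Strips were preincubated 30 min in KRBB (37 °C, pH 7.4, 1 mmol/L glucose, 1% fatty acid-free BSA, 5% CO2 in O2), then exposed to test agent 30 min. Next came 2-[1-14C]-deoxy-D-glucose (1 µCi/mL) for 5 min. Strips were dissolved in NaOH and counted by β-counting. Nonspecific uptake was defined with 20 µmol/L cytochalasin B and subtracted. Results are given as % of KRBB-only basal uptake. The 1 nmol/L insulin reference was run the same way.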
# Rattus norvegicus [2] = assay: Antihyperglycemic effect in iv dosed STZ- induced diabetic Wistar rat model assessed as reduction in plasma glucose level measured after 30 mins; format: functional, organism-based
# Summary of the method: (§2)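 Fasting STZ-diabetic rats (60 mg/kg iv, 2 weeks earlier; glucose ≥20 mmol/L) got a single tail-vein bolus (5.0-20.0 mg/kg in normal saline). Vehicle controls received the same volume. Tail-vein blood was drawn 30 min later under pentobarbital (30.0 mg/kg ip). Plasma glucose was measured by enzymatic kit at 37 °C for 10 min, run in duplicate. n = 8 per group; mean ± SEM.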
# Rattus norvegicus [3] = assay: Antihyperglycemic effect in STZ- induced diabetic Wistar rat model assessed as reduction in plasma glucose level at 15 mg/kg, iv measured after 30 mins; format: functional; set-up: scale not given: the % may be the effect or the level left; summary of the method: as §2
# [4] = Antihyperglycemic activity against STZ- induced diabetic Wistar rat soleus muscle assessed as 2-[1-14C]-deoxy-D-glucose uptake at 0.01 umol/L after 30 mins relative to control; format: functional; summary of the method: as §1
# [5] = Antihyperglycemic activity against STZ- induced diabetic Wistar rat soleus muscle assessed as 2-[1-14C]-deoxy-D-glucose uptake at 100 umol/L after 30 mins relative to control; format: functional; summary of the method: as §1
# Rattus norvegicus [6] = assay: Induction of GLUT4 mRNA level in STZ- induced diabetic Wistar rat soleus muscle at 15 mg/kg, iv tid every 8 hrs for 3 days by Northern blot relative to beta-actin expression; format: functional
# Summary of the method: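 Rats received 15.0 mg/kg iv tid (every 8 h) for 3 days and were killed fasting. Soleus total RNA (20 µg) was denatured in formaldehyde/formamide at 55 °C and run on a 1.2% agarose/formaldehyde gel. Blots were probed with [α-32P]dCTP-labelled probe at 65 °C for 2 h and washed to 0.1× SSC/0.1% SDS at 40 °C. GLUT4 was normalized to β-actin; n = 4, mean ± SEM.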
# Rattus norvegicus [7] = assay: Induction of GLUT4 protein level in STZ- induced diabetic Wistar rat soleus muscle at 15 mg/kg, iv tid every 8 hrs for 3 days by Western blot relative to vehicle treated normal rat; format: functional
# Summary of the method: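 Same 3-day tid 15.0 mg/kg iv regimen. Soleus homogenate (50 µg protein) was run on 10% SDS-PAGE and transferred to PVDF. Blots were probed overnight at 4 °C with mouse anti-rat GLUT4 (1:1000); β-tubulin (1:500) served as loading control. Detection was by peroxidase secondary and ECL, with densitometry at 45 kDa (GLUT4) and 50 kDa (β-tubulin). n = 4.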
# Rattus norvegicus [8] = assay: Antihyperglycemic effect in STZ- induced diabetic Wistar rat model assessed as decrease in plasma glucose level at 15 mg/kg, iv tid every 8 hrs for 3 days; format: functional
# Summary of the method: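 STZ-diabetic rats were dosed at 15.0 mg/kg iv into the tail vein every 8 h (tid) for 3 days. Vehicle-treated diabetic and normal rats served as comparisons. Plasma glucose was measured in fasting animals after the final dose.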
# Rattus norvegicus [9] = assay: Antihyperglycemic effect in STZ- induced diabetic Wistar rat model assessed as reduction in plasma glucose level at 20 mg/kg, iv measured after 30 mins; format: functional, organism-based; set-up: dose 20 mg/kg; summary of the method: as §2
# Rattus norvegicus [10] = assay: Antihyperglycemic effect in normal Wistar rat assessed as reduction in plasma glucose level at 15 mg/kg, iv measured after 30 mins by intravenous glucose challenge test
# [11] = target: Solute carrier family 2, facilitated glucose transporter member 4 (Rattus norvegicus) (UniProt P19357); assay: Induction of GLUT4 protein level in STZ- induced diabetic Wistar rat soleus muscle at 15 mg/kg, iv tid every 8 hrs for 3 days by Western blot relative to beta-tubulin expression
# Rattus norvegicus [12] = assay: Antihyperglycemic effect in normal Wistar rat assessed as decrease in plasma glucose level at 15 mg/kg, iv measured after 5 mins of glucose challenge by intravenous glucose challenge test
# Rattus norvegicus [13] = assay: Antihyperglycemic effect in normal Wistar rat assessed as decrease in plasma glucose level at 15 mg/kg, iv measured after 15 mins of glucose challenge by intravenous glucose challenge test
smiles,measurement,setting,value
O=c1c(-c2ccc(O)cc2)coc2c([C@@H]3O[C@H](CO)[C@@H](O)[C@H](O)[C@H]3O)c(O)ccc12 [PUERARIN],Activity,Rattus norvegicus [1],Dose-dependent effect
same,Activity,Rattus norvegicus [2],Dose-dependent effect
same,Activity,Rattus norvegicus [3],33.5%
same,Activity,[4],108%
same,Activity,[5],145%
same,Activity,Rattus norvegicus [6],1.01 a.u.
same,Activity,Rattus norvegicus [7],80%
same,Activity,Rattus norvegicus [8],16.5 mmol/L
same,Activity,Rattus norvegicus [9],Active
same,Activity,Rattus norvegicus [10],3.9 mmol/L
same,Activity,[11],0.88 a.u.
same,Activity,Rattus norvegicus [12],13.4 mmol/L
same,Activity,Rattus norvegicus [13],Active
